Measured values as given in the M2OR odorant receptor database.

Key:
Conditions in all cases: stereoisomer not certain
UniProt Q8VGC6 = molecular target: T1, UniProt Q8VGC6
T1 sequence (whole entry): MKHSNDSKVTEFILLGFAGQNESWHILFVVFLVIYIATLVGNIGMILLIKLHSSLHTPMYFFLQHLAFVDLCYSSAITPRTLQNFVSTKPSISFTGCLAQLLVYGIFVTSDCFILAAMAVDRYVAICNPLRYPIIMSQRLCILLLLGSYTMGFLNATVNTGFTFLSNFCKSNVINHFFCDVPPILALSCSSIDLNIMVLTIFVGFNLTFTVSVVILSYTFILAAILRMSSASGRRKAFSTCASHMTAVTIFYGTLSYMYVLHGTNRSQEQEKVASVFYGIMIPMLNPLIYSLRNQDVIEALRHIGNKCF
Outline: (§1)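 Each entry records the cell line, G-protein, co-transfected protein and tags used. Methods varied with the source, often transient luciferase assays in mammalian cell lines. A receptor–molecule pair is called responsive (active) if the original authors judged its signal statistically different from baseline and non-responsive (inactive) otherwise.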

UniProt Q8VGD7 = molecular target: T2, UniProt Q8VGD7
T2 sequence (whole entry): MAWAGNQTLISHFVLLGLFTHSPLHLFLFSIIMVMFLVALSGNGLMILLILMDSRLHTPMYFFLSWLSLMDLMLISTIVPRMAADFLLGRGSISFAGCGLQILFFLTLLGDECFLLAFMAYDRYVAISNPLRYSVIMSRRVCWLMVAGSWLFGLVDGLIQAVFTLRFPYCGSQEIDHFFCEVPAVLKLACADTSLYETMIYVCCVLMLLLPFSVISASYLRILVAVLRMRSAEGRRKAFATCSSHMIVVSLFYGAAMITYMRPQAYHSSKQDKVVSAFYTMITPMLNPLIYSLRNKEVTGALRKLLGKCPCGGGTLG
Outline: as §1

UniProt Q8VGH1 = molecular target: T3, UniProt Q8VGH1
T3 sequence (whole entry): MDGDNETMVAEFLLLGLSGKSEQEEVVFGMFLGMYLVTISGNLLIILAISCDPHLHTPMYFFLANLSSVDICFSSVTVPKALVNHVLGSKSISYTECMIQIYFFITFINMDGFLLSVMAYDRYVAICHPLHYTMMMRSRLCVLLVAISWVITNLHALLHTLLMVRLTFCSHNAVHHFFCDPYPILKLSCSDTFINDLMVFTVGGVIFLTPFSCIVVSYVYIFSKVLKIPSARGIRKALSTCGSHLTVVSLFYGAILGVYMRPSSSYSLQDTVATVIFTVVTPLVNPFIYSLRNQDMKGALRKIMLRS
Outline: as §1

UniProt Q8VGJ1 = molecular target: T4, UniProt Q8VGJ1
T4 sequence (whole entry): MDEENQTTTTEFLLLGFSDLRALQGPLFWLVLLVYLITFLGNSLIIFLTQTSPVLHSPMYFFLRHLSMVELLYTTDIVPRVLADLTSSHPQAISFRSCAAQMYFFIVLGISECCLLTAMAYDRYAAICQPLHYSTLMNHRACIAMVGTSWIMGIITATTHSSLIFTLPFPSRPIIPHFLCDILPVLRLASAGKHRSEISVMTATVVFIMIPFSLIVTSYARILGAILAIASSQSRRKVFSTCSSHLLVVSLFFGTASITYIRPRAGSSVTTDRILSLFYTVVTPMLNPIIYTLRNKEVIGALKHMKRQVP
Outline: as §1

UniProt Q8VGJ5 = molecular target: T5, UniProt Q8VGJ5
T5 sequence (whole entry): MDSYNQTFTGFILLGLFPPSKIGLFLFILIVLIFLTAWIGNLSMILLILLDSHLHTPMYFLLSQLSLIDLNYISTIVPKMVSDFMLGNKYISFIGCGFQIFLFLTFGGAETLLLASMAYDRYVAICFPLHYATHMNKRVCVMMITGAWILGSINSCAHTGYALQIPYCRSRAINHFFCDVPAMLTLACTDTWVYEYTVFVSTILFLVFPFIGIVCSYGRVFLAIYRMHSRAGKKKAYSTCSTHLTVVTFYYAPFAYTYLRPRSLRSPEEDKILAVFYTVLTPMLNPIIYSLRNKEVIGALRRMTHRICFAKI
Outline: as §1

UniProt Q8VGL0 = molecular target: T6, UniProt Q8VGL0
T6 sequence (whole entry): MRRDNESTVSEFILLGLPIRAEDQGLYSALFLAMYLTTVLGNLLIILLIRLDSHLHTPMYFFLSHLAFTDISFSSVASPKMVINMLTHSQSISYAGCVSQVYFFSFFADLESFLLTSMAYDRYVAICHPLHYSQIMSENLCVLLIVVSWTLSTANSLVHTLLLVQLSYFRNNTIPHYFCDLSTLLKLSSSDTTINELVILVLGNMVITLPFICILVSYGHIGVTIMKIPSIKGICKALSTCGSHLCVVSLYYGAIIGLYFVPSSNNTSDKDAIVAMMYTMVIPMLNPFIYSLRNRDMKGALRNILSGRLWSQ
Outline: as §1

UniProt Q8VGL7 = molecular target: T7, UniProt Q8VGL7
T7 sequence (whole entry): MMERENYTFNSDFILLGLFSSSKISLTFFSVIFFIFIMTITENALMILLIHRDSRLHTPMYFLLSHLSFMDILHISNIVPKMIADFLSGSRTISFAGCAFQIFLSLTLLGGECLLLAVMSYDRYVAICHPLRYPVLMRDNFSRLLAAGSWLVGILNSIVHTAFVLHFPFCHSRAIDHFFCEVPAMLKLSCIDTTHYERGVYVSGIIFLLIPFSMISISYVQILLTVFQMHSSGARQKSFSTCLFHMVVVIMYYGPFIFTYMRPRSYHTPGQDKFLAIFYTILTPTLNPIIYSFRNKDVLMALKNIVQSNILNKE
Outline: as §1

UniProt Q8VGM2 = molecular target: T8, UniProt Q8VGM2
T8 sequence (whole entry): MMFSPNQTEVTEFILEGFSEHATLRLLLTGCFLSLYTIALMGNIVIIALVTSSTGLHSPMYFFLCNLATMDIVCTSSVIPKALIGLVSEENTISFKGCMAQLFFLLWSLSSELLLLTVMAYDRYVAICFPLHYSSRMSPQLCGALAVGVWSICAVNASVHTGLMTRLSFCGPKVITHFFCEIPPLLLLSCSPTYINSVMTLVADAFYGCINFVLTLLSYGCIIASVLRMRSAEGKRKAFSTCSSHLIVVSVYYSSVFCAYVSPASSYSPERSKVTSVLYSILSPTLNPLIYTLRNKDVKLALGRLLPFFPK
Outline: as §1

UniProt Q8VGP6 = molecular target: T9, UniProt Q8VGP6
T9 sequence (whole entry): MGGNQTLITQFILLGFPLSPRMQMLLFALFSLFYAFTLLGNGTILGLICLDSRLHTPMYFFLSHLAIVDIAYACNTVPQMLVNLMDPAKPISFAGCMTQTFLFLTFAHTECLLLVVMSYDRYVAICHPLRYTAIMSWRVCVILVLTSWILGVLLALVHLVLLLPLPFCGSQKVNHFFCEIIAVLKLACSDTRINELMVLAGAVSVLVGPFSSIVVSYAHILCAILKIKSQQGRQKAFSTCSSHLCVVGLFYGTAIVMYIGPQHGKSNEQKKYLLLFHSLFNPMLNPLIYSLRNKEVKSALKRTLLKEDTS
Outline: as §1

UniProt Q8VGQ3 = molecular target: T10, UniProt Q8VGQ3
T10 sequence (whole entry): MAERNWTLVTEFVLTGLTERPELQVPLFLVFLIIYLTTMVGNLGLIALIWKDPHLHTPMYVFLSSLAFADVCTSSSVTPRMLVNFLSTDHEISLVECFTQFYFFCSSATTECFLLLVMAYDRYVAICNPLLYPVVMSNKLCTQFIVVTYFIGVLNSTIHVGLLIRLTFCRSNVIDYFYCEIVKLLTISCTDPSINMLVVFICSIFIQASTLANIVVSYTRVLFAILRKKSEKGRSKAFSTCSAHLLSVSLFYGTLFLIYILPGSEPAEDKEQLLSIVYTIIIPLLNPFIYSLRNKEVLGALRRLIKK
Outline: as §1

UniProt Q8VGT4 = molecular target: T11, UniProt Q8VGT4
T11 sequence (whole entry): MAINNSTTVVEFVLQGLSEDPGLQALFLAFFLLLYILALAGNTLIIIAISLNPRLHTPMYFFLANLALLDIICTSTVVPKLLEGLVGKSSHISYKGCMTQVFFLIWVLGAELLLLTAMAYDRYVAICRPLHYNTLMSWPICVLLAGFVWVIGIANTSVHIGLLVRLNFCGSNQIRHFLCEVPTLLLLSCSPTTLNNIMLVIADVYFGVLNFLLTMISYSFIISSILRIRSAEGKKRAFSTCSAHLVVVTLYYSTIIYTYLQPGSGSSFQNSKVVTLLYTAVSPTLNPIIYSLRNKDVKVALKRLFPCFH
Outline: as §1

UniProt Q8VGV1 = molecular target: T12, UniProt Q8VGV1
T12 sequence (whole entry): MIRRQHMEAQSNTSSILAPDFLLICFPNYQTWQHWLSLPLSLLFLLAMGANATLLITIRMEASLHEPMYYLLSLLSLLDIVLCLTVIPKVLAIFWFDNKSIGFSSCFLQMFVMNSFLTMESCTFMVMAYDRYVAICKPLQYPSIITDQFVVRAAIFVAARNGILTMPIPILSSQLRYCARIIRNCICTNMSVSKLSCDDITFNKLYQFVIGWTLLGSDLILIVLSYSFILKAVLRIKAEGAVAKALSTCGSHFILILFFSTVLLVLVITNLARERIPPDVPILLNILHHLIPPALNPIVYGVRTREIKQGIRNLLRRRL
Outline: as §1

UniProt Q8VGX5 = molecular target: T13, UniProt Q8VGX5
T13 sequence (whole entry): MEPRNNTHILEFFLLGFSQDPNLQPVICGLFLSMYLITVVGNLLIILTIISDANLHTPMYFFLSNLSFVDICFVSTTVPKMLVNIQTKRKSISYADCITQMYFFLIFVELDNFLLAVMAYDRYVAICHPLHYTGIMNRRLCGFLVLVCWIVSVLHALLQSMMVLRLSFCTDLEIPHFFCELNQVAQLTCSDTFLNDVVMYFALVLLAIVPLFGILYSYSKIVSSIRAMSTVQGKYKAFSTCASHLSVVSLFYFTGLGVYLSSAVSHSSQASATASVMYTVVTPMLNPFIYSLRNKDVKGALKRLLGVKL
Outline: as §1

UniProt Q8VGW5 = molecular target: T14, UniProt Q8VGW5
T14 sequence (whole entry): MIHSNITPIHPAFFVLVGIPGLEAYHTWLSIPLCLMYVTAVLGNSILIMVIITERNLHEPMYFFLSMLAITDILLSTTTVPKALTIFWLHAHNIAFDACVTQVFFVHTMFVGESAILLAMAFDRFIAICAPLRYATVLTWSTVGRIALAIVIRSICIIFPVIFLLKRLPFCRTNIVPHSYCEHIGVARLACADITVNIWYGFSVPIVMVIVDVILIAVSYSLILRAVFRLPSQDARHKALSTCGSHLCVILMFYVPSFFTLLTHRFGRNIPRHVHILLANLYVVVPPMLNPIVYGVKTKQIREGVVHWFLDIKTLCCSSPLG
Outline: as §1

UniProt Q8VGJ3 = molecular target: T15, UniProt Q8VGJ3
T15 sequence (whole entry): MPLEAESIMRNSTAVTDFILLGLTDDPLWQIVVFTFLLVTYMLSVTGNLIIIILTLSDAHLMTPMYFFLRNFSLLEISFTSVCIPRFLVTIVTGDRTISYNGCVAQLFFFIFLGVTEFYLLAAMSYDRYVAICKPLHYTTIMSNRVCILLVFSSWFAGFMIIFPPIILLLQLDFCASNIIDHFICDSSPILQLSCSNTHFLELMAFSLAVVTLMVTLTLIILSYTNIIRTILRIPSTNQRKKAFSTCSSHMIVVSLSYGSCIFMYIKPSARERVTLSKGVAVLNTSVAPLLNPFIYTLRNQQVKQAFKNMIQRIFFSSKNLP
Outline: as §1

UniProt Q8VGU3 = molecular target: T16, UniProt Q8VGU3
T16 sequence (whole entry): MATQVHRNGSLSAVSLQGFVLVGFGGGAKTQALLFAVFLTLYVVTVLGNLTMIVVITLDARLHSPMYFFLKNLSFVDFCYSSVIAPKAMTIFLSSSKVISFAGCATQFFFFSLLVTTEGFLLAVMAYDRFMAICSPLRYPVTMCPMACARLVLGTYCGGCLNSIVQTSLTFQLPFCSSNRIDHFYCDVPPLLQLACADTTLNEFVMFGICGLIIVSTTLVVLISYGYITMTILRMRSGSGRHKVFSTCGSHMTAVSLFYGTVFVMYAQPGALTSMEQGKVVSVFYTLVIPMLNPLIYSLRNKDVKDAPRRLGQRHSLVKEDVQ
Outline: as §1

UniProt Q8VGV7 = molecular target: T17, UniProt Q8VGV7
T17 sequence (whole entry): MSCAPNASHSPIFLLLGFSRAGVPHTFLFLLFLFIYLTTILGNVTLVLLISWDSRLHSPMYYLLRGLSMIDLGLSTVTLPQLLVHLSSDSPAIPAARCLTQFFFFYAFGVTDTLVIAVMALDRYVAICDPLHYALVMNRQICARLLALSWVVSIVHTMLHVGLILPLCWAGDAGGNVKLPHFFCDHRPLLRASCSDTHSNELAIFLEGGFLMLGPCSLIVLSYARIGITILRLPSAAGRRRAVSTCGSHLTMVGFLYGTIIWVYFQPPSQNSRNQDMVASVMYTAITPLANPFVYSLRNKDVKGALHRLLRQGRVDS
Outline: as §1

UniProt Q8VGX3 = molecular target: T18, UniProt Q8VGX3
T18 sequence (whole entry): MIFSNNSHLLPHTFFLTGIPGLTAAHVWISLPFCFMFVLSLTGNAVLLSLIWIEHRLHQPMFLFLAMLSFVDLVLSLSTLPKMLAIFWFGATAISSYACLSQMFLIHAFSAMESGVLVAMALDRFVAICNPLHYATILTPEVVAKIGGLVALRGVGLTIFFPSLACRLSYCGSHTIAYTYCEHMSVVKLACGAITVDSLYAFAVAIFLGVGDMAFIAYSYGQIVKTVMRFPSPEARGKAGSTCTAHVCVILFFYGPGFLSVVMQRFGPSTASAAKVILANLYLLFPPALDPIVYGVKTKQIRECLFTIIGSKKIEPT
Outline: as §1

Measured: odorant receptor agonist call

CCC(C(=O)O)c1ccccc1 (stereo not given)
not listed: UniProt Q8VGW5 | UniProt Q8VGJ3 | UniProt Q8VGU3 | UniProt Q8VGV7 | UniProt Q8VGX3
inactive: all other assays above

CCCCCCC(=O)[O-].[H+]
not listed: UniProt Q8VGJ3 | UniProt Q8VGU3 | UniProt Q8VGV7 | UniProt Q8VGX3
inactive: all other assays above

CSSCc1ccco1
inactive: UniProt Q8VGC6 | UniProt Q8VGJ3 | UniProt Q8VGL0 | UniProt Q8VGU3 | UniProt Q8VGV7 | UniProt Q8VGX3 | UniProt Q8VGX5

Cc1ccc(C(C)C)c(O)c1
inactive: UniProt Q8VGC6 | UniProt Q8VGJ3 | UniProt Q8VGL0 | UniProt Q8VGU3 | UniProt Q8VGV7 | UniProt Q8VGX5
active: UniProt Q8VGX3

CC12CCC(CC1=O)C2(C)C (stereo not given)
active: UniProt Q8VGD7 | UniProt Q8VGL0 | UniProt Q8VGT4 | UniProt Q8VGX5
not listed: UniProt Q8VGW5
inactive: all other assays above

CCCCC(=O)O
not listed: UniProt Q8VGW5
inactive: all other assays above
